Experimental data published in paper PMC9979266 (Acta Pharmaceutica Sinica. B, 2022).

Key:
[1] = tested on: TGF-β1-induced A549 cells; test: Marker expression; assay type: cell-based, human; details: n = 3; for miR-23b-5p expression after inhibitor treatment: 10 μmol/L pretreatment, qPCR
Summary of the method: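 A549 in RPMI 1640 + 10% FBS, plated 24 h, serum-starved overnight. Three pathway inhibitors at 10 μmol/L added 30 min before TGF-β1 (5 ng/mL) plus test peptide. Harvest: RNA/protein at 48 h, phosphoproteins at 1 h. Western: 30 μg protein, 10% SDS-PAGE, ECL, GAPDH-normalised. qPCR: 2−ΔΔCt with GAPDH (mRNA) or U6 (miRNA) reference. At least three independent replicates, mean ± SD.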

NIH3T3 cells = test: MTT cell cytotoxicity assay, NIH3T3; assay type: cell-based, murine; details: 10–160 μmol/L, 24 h, n = 3

Row | Molecule | miR-23b-5p expression after inhibitor treatment [1] | AQP5 expression after inhibitor pretreatment ([1]; 10 μmol/L, 30 min pretreatment, Western blot) | Cytotoxicity against NIH3T3 cells (NIH3T3 cells)
1 | COc1cccc(-c2cc(=O)c3ccccc3o2)c1N [PD98059] | reduced | elevated | –
2 | C[S+]([O-])c1ccc(-c2nc(-c3ccncc3)c(-c3ccc(F)cc3)[nH]2)cc1 (stereo not drawn) [SB203580] | reduced | – | –
3 | DHAAPQIR-NH2 [DR3d4dA] | – | – | no toxicity
4 | DHANPQIR-NH2 [DR3dA] | – | – | no toxicity
5 | DHNAPQIR-NH2 [DR4dA] | – | – | no toxicity
